How the values were obtained:
Rattus norvegicus [1] = assay: Gastroprotective activity on stress-induced ulcers in male Wistar rats at 12.5 mg/kg upon intraperitoneal administration; type: functional
Method in brief: (§1)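 Rats (160-180 g) fasted 24 h, given test compound ip in physiological saline; saline-only controls. After 1 h, restrained in net cage and immersed to xiphisternum in 21 °C water bath for 6 h, then killed and stomachs opened along greater curvature. Hemorrhagic ulceration scored 0-3; % protection = 100 − (treated total rating/saline rating)×100. Five rats per dose.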

Rattus norvegicus [2] = assay: Gastroprotective activity on stress-induced ulcers in male Wistar rats at 25 mg/kg upon intraperitoneal administration; type: functional; method in brief: as §1
Rattus norvegicus [3] = assay: Gastroprotective activity on stress-induced ulcers in male Wistar rats at 50 mg/kg upon intraperitoneal administration; type: functional; method in brief: as §1
Rattus norvegicus [4] = assay: Gastroprotective activity on stress-induced ulcers in male Wistar rats at 6.25 mg/kg upon intraperitoneal administration; type: functional; method in brief: as §1
[5] = Lethal dose in mice upon intraperitoneal administration;Value ranges from(131.6-243.4); type: toxicity, organism-based; conditions: mouse, in vivo, ip
[6] = Lethal dose in mice upon intraperitoneal administration;Value ranges from(5-9.8); type: toxicity, organism-based; conditions: mouse, in vivo, ip
Rattus norvegicus [7] = assay: Gastroprotective activity on stress-induced ulcers in male Wistar rats at 6.25 mg/kg upon intraperitoneal administration;the minimum effective dose = 125 ug/kg (protection 66%); type: functional
Method in brief: (§2)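 Male Wistar rats (160-180 g), food-deprived 24 h, given compound ip in physiological saline; saline-only controls. After 1 h, restrained in net cage and immersed to xiphisternum in 21 °C water for 6 h. Stomachs removed and opened along greater curvature, hemorrhagic ulceration scored 0-3. % protection = 100 − (treated total rating / saline rating)×100. Five rats per dose.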

Rattus norvegicus [8] = assay: Gastroprotective activity on stress-induced ulcers in male Wistar rats at the specified ip dose of 12.5 mg/kg; type: functional; conditions: route intraperitoneal; method in brief: as §2

SMILES | Protection (Rattus norvegicus [1]) | Protection (Rattus norvegicus [2]) | Protection (Rattus norvegicus [3]) | Protection (Rattus norvegicus [4]) | LD50 [5] | LD50 [6] | Protection (Rattus norvegicus [7]) | Protection (Rattus norvegicus [8])
NC(CC(=O)O)C(O)C(O)C(=O)[O-].[Na+] (centres undefined) | 0% | 23% | 43% |  |  |  |  | 
CC(=O)NC1CC(=O)OC1C(OC(C)=O)C(=O)NC(CC(C)C)C1Cc2cccc(OC(C)=O)c2C(=O)O1 (centres undefined) | 0% | 0% | 16% |  |  |  |  | 
CC(=O)NC1CC(=O)OC1C(OC(C)=O)C(=O)NC(CC(C)C)C1Cc2cccc(O)c2C(=O)O1 (centres undefined) | 0% | 16% | 16% |  |  |  |  | 
CC(C)CC(NC(=O)C(O)C(O)C(N)CC(=O)O)C(O)Cc1cccc(O)c1C(=O)[O-].[Na+] (centres undefined) | 16% | 50% | 50% |  |  |  |  | 
COc1cccc2c1C(=O)OC(C(CC(C)C)NC(=O)C(O)C(O)C(N)CC(=O)O)C2 (centres undefined) | 66% | 83% | 83% | 50% |  |  |  | 
CC(=O)NC1CC(=O)OC1C(O)C(=O)NC(CC(C)C)C1Cc2cccc(O)c2C(=O)O1 (centres undefined) | 16% | 33% | 66% |  |  |  |  | 
CC(C)C[C@H](NC(=O)[C@@H](O)[C@@H](O)[C@@H](N)CC(=O)O)[C@@H]1Cc2cccc(O)c2C(=O)O1 | 76% | 100% | 100% | 56% | 179 mg/kg |  |  | 
CC(C)CC(NC(=O)C(O)C1OC(=O)CC1N)C1Cc2cccc(O)c2C(=O)O1 (centres undefined) | 76% | 76% | 83% | 17% |  |  |  | 
CC(C)CC(NC(=O)C(O)C1C=CC(=O)O1)C1Cc2cccc(O)c2C(=O)O1 (centres undefined) | 0% | 16% | 33% |  |  |  |  | 
CC(C)CC(N)C1Cc2cccc(O)c2C(=O)O1.Cl (centres undefined) | 16% | 33% | 33% |  |  |  |  | 
CC(C)CC(NC(=O)C(O)C(O)C(N)CC(N)=O)C1Cc2cccc(O)c2C(=O)O1.Cl (centres undefined) |  | 100% | 100% |  |  | 7 mg/kg | 100% | 100%

— ChEMBL document CHEMBL1122320, “1H-2-benzopyran-1-one derivatives, microbial products with pharmacological activity. Relationship between structure and activity in 6-[[1(S)-(3(S),4- dihydro-8-hydroxy-1-oxo-1H-2-benzopyran-3-yl)-3-methylbutyl]-amino]-4(S), 5(S)-dihydroxy-6-oxo-3(S)-ammoniohexanoate” (J Med Chem, 1983)
